Data on three molecules can be found in PubChem BioAssay AID588806 (The Scripps Research Institute Molecular Screening Center, 2011).

This assay deals with Palmitoyl-protein thioesterase ABHD10, mitochondrial (Mus musculus) (UniProt Q6PE15). The experiment in a line: endogenous mouse ABHD10 activity inhibitors – cell-based, competitive gel ABPP, fluorescence, PME-1 inhibitor project, late-stage follow-up (AID 588806). Conditions: BW5147 mouse T cells, in situ FP-Rh gel ABPP, 4 h, stronger effect = higher value. An outline of the steps: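 test system = in situ endogenous ABHD10, murine T cells derived from BW5147 | buffer or medium = serum-free RPMI for cell treatment, homogenate at 1 mg/mL protein | doses = three test concentrations per compound, 0.25, 0.1 and 0.05 µM | timing = compound 4 h 37 °C, probe 30 min 25 °C | detection = in-gel fluorescence after SDS-PAGE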
Sequence of Palmitoyl-protein thioesterase ABHD10, mitochondrial (Mus musculus) (Q6PE15 whole entry, looked up): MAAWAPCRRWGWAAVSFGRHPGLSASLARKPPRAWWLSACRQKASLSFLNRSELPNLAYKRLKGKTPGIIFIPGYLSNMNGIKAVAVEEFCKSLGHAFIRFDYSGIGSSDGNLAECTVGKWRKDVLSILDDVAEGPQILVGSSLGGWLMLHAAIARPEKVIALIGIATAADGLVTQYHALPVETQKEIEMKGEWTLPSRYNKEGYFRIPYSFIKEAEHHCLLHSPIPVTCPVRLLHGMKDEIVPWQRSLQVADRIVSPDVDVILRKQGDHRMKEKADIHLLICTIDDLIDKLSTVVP

Regarding `CC[C@@]1(c2ccc(C)cc2)C(=O)N(C(=O)OC(C)C)N1C(=O)OC(C)C`, the inhibition was 90% (at 0.25 µM); 75% (inhibition, at 0.05 µM); 70% (inhibition, at 0.1 µM).
For `C=CCOC(=O)N1C(=O)[C@@](CC)(c2ccc(C)cc2)N1C(=O)OCC=C` the same measures were 70%, 40% and 60%.
For `CCCOC(=O)N1C(=O)[C@@](CC)(c2ccc(C)cc2)N1C(=O)OCCC` the same measures were 90%, 60% and 80%.
